Measurements reported in ChEMBL document CHEMBL3616472, “Design, synthesis and structure-activity relationship studies of novel phenoxyacetamide-based free fatty acid receptor 1 agonists for the treatment of type 2 diabetes” (Bioorg Med Chem, 2015).
Activity calls are given as the source filed them. The rule behind the calls is not given here.

Key:
[1] = biological target: T1, Free fatty acid receptor 1 (Homo sapiens, UniProt O14842); assay: Agonist activity at human FFA1 expressed in CHO cells assessed as induction of receptor activation by measuring Ca2+influx at 100 nM incubated for by FLIPR method; assay type: functional, cell-based
Procedure, shortened: (§1)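 CHO cells stably expressing human FFA1 (NM_005303), seeded 15 K cells/well, grown 16 h at 37 °C in 5% CO2. Compounds added and Ca2+ flux read on FLIPR Tetra. Activity expressed as (A−B)/(C−B)×100, with C from 10 µM γ-linolenic acid and B from vehicle. Single-concentration data are means of three independent experiments; EC50 values are means of three determinations.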

[2] = biological target: T1, Free fatty acid receptor 1; assay: Agonist activity at human FFA1 expressed in CHO cells assessed as induction of receptor activation by measuring Ca2+influx at 300 nM incubated for by FLIPR method; assay type: functional, cell-based
Procedure, shortened: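 CHO cells stably expressing human FFA1, seeded 15 K cells/well and grown 16 h at 37 °C. Response normalised as (A−B)/(C−B)×100 between vehicle (B) and 10 µM γ-linolenic acid (C).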

[3] = biological target: T1, Free fatty acid receptor 1; assay: Agonist activity at human FFA1 expressed in CHO cells assessed as induction of receptor activation by measuring Ca2+influx incubated for by FLIPR method; assay type: functional, cell-based; procedure, shortened: as §1
[4] = Lipophilicity, logD of the compound at pH 7.4 by shake flask method; assay type: physicochemical; conditions: buffer
Procedure, shortened: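 Shake-flask method with 1-octanol and buffer at pH 7.4, shaken at 700 rpm for 24 h, then left 1 h to separate. Octanol phase diluted ×10; both phases analysed by HPLC at 254 nm in duplicate. logD taken as the octanol/buffer peak-area ratio, corrected using two calibration points per compound per solvent. Three independent experiments.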

Mus musculus [5] = assay: Hypoglycemic activity in normal ICR mouse assessed as reduction in blood glucose level at 20 to 80 mg/kg, po by OGTT method; assay type: functional, organism-based
Procedure, shortened: (§2)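 Male ICR mice, 10 weeks old, fasted 12 h and randomised into groups (n = 6). Single oral dose in 0.5% carboxymethyl cellulose (10 mL/kg) at 20, 50 or 80 mg/kg. Oral glucose load (3 g/kg, 30% solution) given 30 min later. Tail blood sampled at −30, 0, 15, 30, 45, 60 and 120 min; mean ± SEM, two-tailed Student's t-test against vehicle.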

Mus musculus [6] = assay: Hypoglycemic activity in STZ-induced type-2 diabetic C57BL/6 mouse assessed as reduction in blood glucose level at 50 mg/kg, po by OGTT method; assay type: functional, organism-based
Procedure, shortened: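 Male C57BL/6 mice fed 45%-fat diet for 4 weeks, given STZ ip at 80 mg/kg, then fed high-fat diet for 4 more weeks. Mice with fasting glucose ≥11.1 mmol/L were used. After a 12 h fast (n = 6/group, with a normal-mouse control group), 50 mg/kg was given orally in 0.5% CMC, then 2 g/kg glucose orally 30 min later. Glucose read by test strip from −30 to 120 min; Student's t-test.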

Mus musculus [7] = assay: Hypoglycemic activity in normal ICR mouse assessed as reduction in blood glucose level at 20 mg/kg, po by OGTT method; assay type: functional, organism-based; procedure, shortened: as §2

T1 sequence (O14842 whole entry): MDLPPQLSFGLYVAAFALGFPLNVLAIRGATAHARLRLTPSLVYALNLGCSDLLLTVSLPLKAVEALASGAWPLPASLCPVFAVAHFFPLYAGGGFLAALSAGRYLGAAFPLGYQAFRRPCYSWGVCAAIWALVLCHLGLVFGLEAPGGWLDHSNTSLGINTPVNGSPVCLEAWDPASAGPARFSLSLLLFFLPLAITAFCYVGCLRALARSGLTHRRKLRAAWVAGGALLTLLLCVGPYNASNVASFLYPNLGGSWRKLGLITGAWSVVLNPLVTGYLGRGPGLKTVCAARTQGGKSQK

Row | Activity [1] | Activity [2] | Structure (SMILES) | also measured
1 | 20.8% |  | Cc1ccccc1OCC(=O)Nc1ccc(OCC(=O)O)c(F)c1 | 
2 | 19.9% | 39.6% | O=C(O)COc1ccc(NC(=O)Cc2ccccc2)cc1F | 
3 | 3.56% |  | CC(C)(Oc1ccccc1)C(=O)Nc1ccc(OCC(=O)O)c(F)c1 | 
4 | 32.8% |  | CC(Oc1cccc(C(C)(C)C)c1)C(=O)Nc1ccc(OCC(=O)O)c(F)c1 (stereo unspecified) | EC50 [3]: 140 nM; logD [4]: 0.63
5 | 9.78% | 26.5% | O=C(O)COc1ccc(NC(=O)C(=O)Nc2ccccc2)cc1F | 
6 | 35.7% |  | CC(Oc1ccccc1)C(=O)Nc1ccc(OCC(=O)O)c(F)c1 (stereo unspecified) | EC50 [3]: 135 nM; logD [4]: -0.18
7 | 31.7% |  | COc1cccc(OCC(=O)Nc2ccc(OCC(=O)O)c(F)c2)c1 | EC50 [3]: 148 nM
8 | 29.8% | 58.7% | O=C(O)COc1ccc(NC(=O)COc2ccccc2)cc1F | logD [4]: -1.25
9 | 3.56% | 12.8% | O=C(O)COc1ccc(NC(=O)c2ccccc2)cc1F | 
10 | 35.1% |  | CC(Oc1ccccc1F)C(=O)Nc1ccc(OCC(=O)O)c(F)c1 (stereo unspecified) | EC50 [3]: 136 nM; logD [4]: 0.07
11 | 40.2% |  | CC(C)(C)c1cccc(OCC(=O)Nc2ccc(OCC(=O)O)c(F)c2)c1 | EC50 [3]: 122 nM; logD [4]: 0.35
12 | 8.47% | 23.7% | O=C(O)COc1ccc(NC(=O)Nc2ccccc2)cc1F | 
13 | 6.78% | 19.9% | COc1ccccc1NC(=O)C(=O)Nc1ccc(OCC(=O)O)c(F)c1 | 

Second part, the molecule before the results:

Row | Structure (SMILES) | Activity [1] | Activity [2] | also measured
14 | Cc1cccc(NC(=O)C(=O)Nc2ccc(OCC(=O)O)c(F)c2)c1 | 17.6% | 36.3% | 
15 | O=C(O)COc1ccc(NC(=O)C2(C(=O)Nc3ccccc3)CC2)cc1F | 13.6% | 34.2% | 
16 | CCc1ccc(OCC(=O)Nc2ccc(OCC(=O)O)c(F)c2)cc1 | 14.6% |  | 
17 | O=C(O)COc1ccc(NC(=O)C(=O)Nc2cccc(Cl)c2)cc1F | 13.3% | 33.7% | 
18 | Cc1ccc(NC(=O)C(=O)Nc2ccc(OCC(=O)O)c(F)c2)cc1 | 11.3% | 29.9% | 
19 | CCOc1ccccc1OC(C)C(=O)Nc1ccc(OCC(=O)O)c(F)c1 (stereo unspecified) | 8.79% |  | 
20 | Cc1cccc(OCC(=O)Nc2ccc(OCC(=O)O)c(F)c2)c1 | 45.4% |  | EC50 [3]: 108 nM; logD [4]: -0.99; inhibition (Mus musculus [5]): Dose-dependent effect; inhibition (Mus musculus [6]): Active
21 | CC(Oc1cccc(C(F)(F)F)c1)C(=O)Nc1ccc(OCC(=O)O)c(F)c1 (stereo unspecified) | 12.7% |  | 
22 | Cc1ccc(C(C)C)cc1OC(C)C(=O)Nc1ccc(OCC(=O)O)c(F)c1 (stereo unspecified) | 19.4% |  | 
23 | Cc1ccc(OCC(=O)Nc2ccc(OCC(=O)O)c(F)c2)cc1 | 31.2% |  | EC50 [3]: 148 nM
24 | O=C(O)COc1ccc(NC(=O)COc2ccc(OC(F)(F)F)cc2)cc1F | 6.45% |  | 
25 | O=C(O)COc1ccc(NC(=O)COc2cccc(C(F)(F)F)c2)cc1F | 11.3% |  | 
26 | Cc1cc(OCCCS(C)(=O)=O)cc(C)c1-c1cccc(COc2ccc3c(c2)OC[C@H]3CC(=O)O)c1 |  |  | logD [4]: 2.43; inhibition (Mus musculus [7]): Active
27 | Cc1cc(OCCCS(C)(=O)=O)cc(C)c1-c1cccc(COc2ccc(OCC(=O)O)c(F)c2)c1 | 54.9% | 67.3% | logD [4]: 2.31
28 | Cc1cc(C)cc(OC(C)C(=O)Nc2ccc(OCC(=O)O)c(F)c2)c1 (stereo unspecified) | 25.7% |  | 
29 | Cc1ccc(OC(C)C(=O)Nc2ccc(OCC(=O)O)c(F)c2)cc1C (stereo unspecified) | 36.8% |  | EC50 [3]: 133 nM; logD [4]: 0.33
30 | CC(C)c1cccc(OCC(=O)Nc2ccc(OCC(=O)O)c(F)c2)c1 | 43.3% |  | EC50 [3]: 116 nM; logD [4]: 0.15
31 | CC(C)(C)c1ccc(OCC(=O)Nc2ccc(OCC(=O)O)c(F)c2)cc1 | 7.65% |  | 
32 | Cc1ccc(C)c(OC(C)C(=O)Nc2ccc(OCC(=O)O)c(F)c2)c1 (stereo unspecified) | 18.6% |  | 
33 | O=C(O)COc1ccc(NC(=O)C(=O)Nc2ccccc2Cl)cc1F | 10.2% | 27.9% | 
34 | CC(C)c1ccc(OCC(=O)Nc2ccc(OCC(=O)O)c(F)c2)cc1 | 11.8% |  | 
35 | COc1ccc(OCC(=O)Nc2ccc(OCC(=O)O)c(F)c2)cc1 | 5.73% |  | 
36 | Cc1ccc(C(C)C)cc1OCC(=O)Nc1ccc(OCC(=O)O)c(F)c1 | 14.6% |  | logD [4]: 0.47
37 | CCOc1ccc(OC(C)C(=O)Nc2ccc(OCC(=O)O)c(F)c2)cc1 (stereo unspecified) | 3.56% |  | 
